Dyrk1A ADPGlo = blocks rat Dyrk1A kinase activity; Q63470; ADP-Glo luminescence, NFATc1 peptide; inhibition, % at 12.5 µM; 310,000 compounds, 0.43% hits; in the data active means inhibition above about 50%;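 further: plate controls were vehicle with enzyme for no effect and no enzyme for full effect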
ARNT-TACC3 inh = ARNT/TACC3 interaction disruption; Q9Y6A5; AlphaScreen His-ARNT PAS-B/GST-TACC3 binding, luminescence; TACC3 fragment carries E629A point mutation; inhibition, % at 9.99 µM; 390,000 compounds, 0.66% hits; AID 623870;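 active means mean inhibition of replicates at least 50% and at least half of replicates each reaching 50%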;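 further: 0% = complete ARNT plus TACC3 wells and 100% = ARNT alone without TACC3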
CAL PDZ FP-1 = inhibitors of human CAL PDZ peptide binding; Q9HD26; purified CAL PDZ, TMR-peptide fluorescence polarization, 1 h; inhibition, % at 20 µM; 330,000 compounds, 0.02% hits; AID 504414;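 active means highest replicate inhibition of at least 40%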;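 further: plate controls were DMSO neutral control wells for no effect and unlabeled competitor peptide control wells for full effect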
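Test system: purified CerCALP PDZ construct; Compound dosing: one concentration, 20 µM compound; Also added: TMR-labelled reporter peptide T*-PRC34 bound in PDZ groove; Read-out: inhibition from polarization loss; Controls: unlabelled peptide and DMSO controls; Signal: FP readout, S and P plane fluorescence; Incubation: 1 h at RT.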
CAL PDZ FP-2 = CAL PDZ (human) peptide binding inhibition. 300,000 compounds, 0.92% hits. purified CAL PDZ, TMR-peptide fluorescence polarization, 1 h. Q9HD26. inhibition, % at 24.9 µM;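 active means mean inhibition of at least 30% with at least half of replicates also reaching 30%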;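 further: 0% = DMSO neutral control and 100% = excess unlabeled competitor peptide PRC23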
ARNT Alpha ctr = AlphaScreen artifact in ARNT/TACC3 counter-screen; shares compounds with ARNT-TACC3 inh; His-ARNT PASB-GST AlphaScreen artifact counter-screen, luminescence; AC50, µM (series often up to 68 µM), without a hit: at the top dose activity change, negative = signal decrease; 1,200 compounds, 50% hits;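 active means every separate test run was called active for a drop in luminescence, with AC50 within twice the top valid dose, actives reach about 71 µM in these data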
The depositor's hits bear a star; [ ] = remark or other dose. Hits are enriched below; roughly 1.4% of the tested compounds scored in any of these assays.

How did C[C@@H]1CN([C@H](C)CO)C(=O)c2cc(C#Cc3ccccc3F)cnc2O[C@@H]1CN(C)C(=O)C1CCCCC1 do in these assays?
ARNT-TACC3 inh: 12

How did C/C(CC(=O)Nc1ccc(F)cc1)=N\NC(=O)c1ccccn1 do in these assays?
Dyrk1A ADPGlo: 0; ARNT-TACC3 inh: 22*; CAL PDZ FP-1: -2; CAL PDZ FP-2: -4; ARNT Alpha ctr: -7%

Results for CC(C)Nc1nc(NC(C)C)nc(C(=O)OCCO)n1 ?
Dyrk1A ADPGlo: 0; ARNT-TACC3 inh: 57*; CAL PDZ FP-1: -1; ARNT Alpha ctr: -13%

What do the screens show for `COc1ccc(/C(C)=N\NC(=O)CSc2nnc(C)s2)cc1`?
Dyrk1A ADPGlo: -1; ARNT-TACC3 inh: 39*; CAL PDZ FP-1: 0; CAL PDZ FP-2: -2; ARNT Alpha ctr: -10%

How did Clc1nssc1=Nc1ccc(Br)cc1 do in these assays?
ARNT-TACC3 inh: -7; CAL PDZ FP-1: -1; CAL PDZ FP-2: -5

What do the screens show for `C[C@@H]1CCCCO[C@H](CN(C)Cc2ccncc2)[C@H](C)CN([C@H](C)CO)C(=O)c2cc(NC(=O)C3CCCCC3)ccc2O1`?
ARNT-TACC3 inh: 62*; ARNT Alpha ctr: -13%[42 µM]

Results for CCC(C)Nc1nc(-c2cccc(OC)c2O)nc2ccccc12 (configuration not stated) ?
Dyrk1A ADPGlo: 11; ARNT-TACC3 inh: 21; CAL PDZ FP-1: 0

How did O=C(CSc1nnc(-c2ccccn2)o1)Nc1ccccc1F do in these assays?
Dyrk1A ADPGlo: 3; ARNT-TACC3 inh: 59*; CAL PDZ FP-1: -3; CAL PDZ FP-2: -3; ARNT Alpha ctr: -10%

What do the screens show for `O=C(Nc1nc(-c2ccccn2)cs1)c1cc(S(=O)(=O)N2CCOCC2)ccc1F`?
Dyrk1A ADPGlo: 2; ARNT-TACC3 inh: 74*; CAL PDZ FP-1: -1; CAL PDZ FP-2: -4; ARNT Alpha ctr: 23µM*

What do the screens show for `Cc1noc(C)c1NC(=O)N(C)C[C@H]1Oc2ccc(NS(=O)(=O)c3ccc(Cl)cc3)cc2CC(=O)N([C@@H](C)CO)C[C@H]1C`?
ARNT-TACC3 inh: -7

What do the screens show for `COC(=O)c1c(-c2ccc(S(C)(=O)=O)cc2)sc2cc(OC)ccc12`?
Dyrk1A ADPGlo: 6; ARNT-TACC3 inh: 1; CAL PDZ FP-1: -3; CAL PDZ FP-2: -2

What do the screens show for `Cc1ccc(S(=O)(=O)Nc2ccc3c(c2)CC(=O)N([C@H](C)CO)C[C@@H](C)[C@H](CN(C)C(=O)NC(C)C)O3)cc1`?
ARNT-TACC3 inh: -1

How did CCCN(C)C[C@@H]1Oc2ncc(C#CCC(C)C)cc2C(=O)N([C@@H](C)CO)C[C@H]1C do in these assays?
ARNT-TACC3 inh: 37*; ARNT Alpha ctr: -20%[42 µM]

What do the screens show for `O=S(=O)(c1cccc2cccnc12)N1CCN(Cc2ccc(OCCO)cc2)CC1`?
ARNT-TACC3 inh: 64*; ARNT Alpha ctr: 51µM*

Results for O=C(C[C@H]1C[C@H]2c3cc(NC(=O)NC4CCCCC4)ccc3O[C@H]2[C@H](CO)O1)NCc1ccccc1 ?
ARNT-TACC3 inh: active; ARNT Alpha ctr: 1%[38 µM]

Results for CCC(=O)N[C@H]1C=C[C@@H](CC(=O)NCCN2CCCCC2)O[C@H]1CO ?
ARNT-TACC3 inh: -1

Results for C[C@@H]1CN([C@H](C)CO)S(=O)(=O)c2ccc(C3=CCCC3)cc2O[C@H]1CN(C)C(=O)c1ccc(F)cc1 ?
ARNT-TACC3 inh: -3

Results for Cc1nc(Nc2ccc(C(=O)O)cc2)nc(Nc2ccc(C(=O)O)cc2)c1[N+](=O)[O-] ?
Dyrk1A ADPGlo: 6; ARNT-TACC3 inh: 64*; CAL PDZ FP-1: -2; ARNT Alpha ctr: 9.4µM*

How did C#CCOCCOCCOCCNc1nc(N2CCN(C(=O)[C@H](CC(N)=O)n3cc([C@@H](N)CC(N)=O)nn3)CC2)nc(N2CCN(C(=O)[C@H](CC(N)=O)n3cc([C@@H](N)CC(N)=O)nn3)CC2)n1 do in these assays?
Dyrk1A ADPGlo: 4; ARNT-TACC3 inh: 46*; CAL PDZ FP-1: -1; CAL PDZ FP-2: 1; ARNT Alpha ctr: -7%

How did CS(=O)(=O)Nc1ccc2c(c1)[C@H]1C[C@@H](CC(=O)NCc3ccc(Cl)cc3)O[C@@H](CO)[C@H]1O2 do in these assays?
ARNT-TACC3 inh: -2

How did Cc1ccc(CC(=O)Nc2nc3ccccc3s2)cc1 do in these assays?
CAL PDZ FP-1: -3; CAL PDZ FP-2: 0

How did COCC(=O)Nc1ccc2c(c1)C(=O)N(C)[C@@H]1CC[C@@H](CC(=O)O)O[C@H]1CO2 do in these assays?
ARNT-TACC3 inh: 3

What do the screens show for `O=C(CN1CCOCC1)NCC[C@H]1CC[C@H](NS(=O)(=O)c2ccc(F)cc2)[C@@H](CO)O1`?
ARNT-TACC3 inh: -4

What do the screens show for `Cc1coc2c(C)c3oc(=O)c(CCC(=O)N[C@@H](C)C(=O)N[C@@H](Cc4ccccc4)C(=O)O)c(C)c3cc12`?
Dyrk1A ADPGlo: -1; ARNT-TACC3 inh: 74*; CAL PDZ FP-1: -2; CAL PDZ FP-2: 1; ARNT Alpha ctr: -36%

What do the screens show for `COCCNC(=O)C[C@H]1CC[C@@H](NS(=O)(=O)c2ccc(C)cc2)[C@H](CO)O1`?
ARNT-TACC3 inh: -6

What do the screens show for `Clc1ccc(OCCOCCN2CCc3ccccc3C2)c(Cl)c1`?
Dyrk1A ADPGlo: -4; ARNT-TACC3 inh: -6; CAL PDZ FP-1: -1; CAL PDZ FP-2: -3

Results for Cc1nnc(NC(=O)CSc2nnc(CNC(=O)c3ccc(F)cc3)o2)s1 ?
Dyrk1A ADPGlo: 6; ARNT-TACC3 inh: 46*; CAL PDZ FP-1: 0; CAL PDZ FP-2: -2; ARNT Alpha ctr: -8%

How did COc1ccc(Nc2ncnc3ccccc23)cc1 do in these assays?
Dyrk1A ADPGlo: 13; ARNT-TACC3 inh: 1; CAL PDZ FP-2: -1

Results for O=C(Nc1ccc(F)cc1)Nc1ccc2c(c1)[C@@H]1C[C@@H](CC(=O)N3CCOCC3)O[C@@H](CO)[C@@H]1O2 ?
ARNT-TACC3 inh: 0

How did CC1(OC(=O)CCc2ccccc2)C(=O)C=C2C=C(c3ccc(C#N)cc3)N(Cc3ccccc3)C=C2C1=O (configuration not stated) do in these assays?
Dyrk1A ADPGlo: 12; ARNT-TACC3 inh: -27; CAL PDZ FP-1: 1; CAL PDZ FP-2: 3

Results for N/C(=N\NS(=O)(=O)c1cc(C(F)(F)F)cc(C(F)(F)F)c1)c1ccccn1 ?
Dyrk1A ADPGlo: 5; ARNT-TACC3 inh: 57*; CAL PDZ FP-1: -1; CAL PDZ FP-2: -5; ARNT Alpha ctr: -5%

What do the screens show for `CN1CCN(C(=O)c2cccc(-c3cc(O)c4ncccc4c3)c2)CC1`?
Dyrk1A ADPGlo: 10; ARNT-TACC3 inh: 75*; CAL PDZ FP-1: -1; CAL PDZ FP-2: -2; ARNT Alpha ctr: 17µM*

How did O=C(Nc1nc(-c2ccccn2)cs1)c1ccc(F)c(S(=O)(=O)N2CCOCC2)c1 do in these assays?
ARNT-TACC3 inh: 68*; CAL PDZ FP-1: 0; CAL PDZ FP-2: 9; ARNT Alpha ctr: 9µM*

How did Cc1[nH]n(-c2ccccc2)c(=O)c1C(C[N+](=O)[O-])c1ccccc1Cl (configuration not stated) do in these assays?
Dyrk1A ADPGlo: 0; ARNT-TACC3 inh: 33; CAL PDZ FP-1: -1; CAL PDZ FP-2: 0

Screening results from PubChem BioAssay.
